# TNAP act hiacc: TNAP activators at high phosphate acceptor level, primary screen, biochemical, luminescence, uHTS; Alkaline phosphatase, tissue-nonspecific isozyme (Homo sapiens), P05186; purified TNAP, CDP-star luminescence, 1 M DEA, 30 min; active compounds read high; 0 = EDTA background, 1 = DMSO-only activity; activation factor at 20 µM; 200,000 tested, under 10 active; AID 1136, 2008;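 active = activation factor at least 2 at 20 µM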
# Target sequence (P05186 whole entry, looked up): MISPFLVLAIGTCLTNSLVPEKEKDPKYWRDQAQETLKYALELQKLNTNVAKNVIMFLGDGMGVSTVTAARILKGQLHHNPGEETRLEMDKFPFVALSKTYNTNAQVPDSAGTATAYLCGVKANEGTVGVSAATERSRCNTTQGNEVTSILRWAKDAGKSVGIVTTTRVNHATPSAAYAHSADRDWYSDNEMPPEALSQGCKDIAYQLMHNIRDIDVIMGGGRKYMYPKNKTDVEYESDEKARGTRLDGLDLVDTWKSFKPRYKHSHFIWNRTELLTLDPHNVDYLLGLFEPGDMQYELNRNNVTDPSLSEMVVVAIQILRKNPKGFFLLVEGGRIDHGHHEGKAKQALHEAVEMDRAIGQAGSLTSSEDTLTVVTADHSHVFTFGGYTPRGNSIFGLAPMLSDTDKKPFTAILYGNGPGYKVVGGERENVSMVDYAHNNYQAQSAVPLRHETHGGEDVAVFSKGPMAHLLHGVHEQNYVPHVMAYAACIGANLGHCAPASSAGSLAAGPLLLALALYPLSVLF
#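 Test system – human TNAP · Doses – 20 µM single point · Incubation – 30 min, room temperature · Signal – luminescent substrate turnover signal · Read-out basis – activation factor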
# BB579 growth dn: growth inhibitors of yeast BB579 in restrictive medium, primary screen, yeast lifespan-shortening project, S. cerevisiae | OD615, 48 h | inhibition, % at 10 µM | 140,000 compounds, 0.51% hits | AID 804, 2007;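 active = inhibition above a set limit, 3 SD over the mean compound inhibition, cut at about 44% in these data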
#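 Detection: OD615 turbidity measurement; Material: Saccharomyces cerevisiae DeaD strain BB579, replicative lifespan model yeast; Timing: 48 h exposure, 30 °C; Doses: single 10 µM dose; Medium: CSMM-D restrictive synthetic medium containing dextrose (glucose); Controls: amphotericin B at 10 µg/mL as positive control.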
# RAM inhibit: inhibitors of the yeast RAM network, primary screen, dse1pr::URA3 reporter, 5-FOA selection | S. cerevisiae dse1pr::URA3 reporter, 5-FOA growth OD615, 2 d; analog-sensitive cbk1-as2 kinase mutant strain | inhibition, % at 50 µM | 190,000 compounds, 1.8% hits | AID 868, 2007;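 active = inhibition above a set limit, 3 SD over mean compound inhibition, cut at about 8.4% in these data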;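 note: 0% = DMSO-only wells with no growth and 100% = 10 µM 1-NA-PP1 full growth; inhibition rescues growth on 5-FOA so higher OD means more RAM inhibition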
# Yeast lifespan up: compounds extending yeast replicative lifespan, primary screen, S. cerevisiae, OD615. S. cerevisiae growth with nicotinamide; deaD strain in restrictive glucose medium. inhibition of the nicotinamide effect, % at 10 µM. 130,000 compounds, 0.68% hits. AID 775, 2007;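 active = inhibition above a set limit, placed 3 SD over the median of all compounds, cut at about 26% in these data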;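 note: 0% = nicotinamide-treated wells and 100% = cells grown without nicotinamide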
#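 assay system = DeaD-strain S. cerevisiae | buffer or medium = restrictive glucose medium | reagent = 1.5 mM nicotinamide | compound = 10 µM single point, 0.25% DMSO | incubation = 48 h compound exposure at 30 °C, humidified | signal = OD615 measurement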
# TNAP inh hi DEA: human TNAP enzyme inhibitors, primary screen, biochemical, luminescent, high phosphate acceptor level, uHTS | 200,000 compounds, 0.03% hits | inhibition, % at 20 µM | purified TNAP, CDP-star luminescence, 1 M DEA | Alkaline phosphatase, tissue-nonspecific isozyme (Homo sapiens), P05186 | AID 1135, 2008;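 active = over 50% inhibition of tissue-nonspecific alkaline phosphatase at 20 µM in the single-dose screen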;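 note: plate controls were DMSO wells for no effect and EDTA-quenched wells as full inhibition for full effect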
# TNAP inh noacc: human TNAP enzyme inhibitors, primary screen, biochemical, luminescent, no phosphate acceptor, uHTS; Alkaline phosphatase, tissue-nonspecific isozyme (Homo sapiens), P05186; inhibition, % at 20 µM; purified TNAP, CDP-star luminescence, 30 min; 200,000 compounds, 0.26% hits; AID 1012, 2008;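 active = tissue-nonspecific alkaline phosphatase inhibition above about 50% at 20 µM in the single-dose screen, limit read from the data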;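 note: 0% = DMSO negative control and 100% = EDTA positive control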
# Numbers without * were called inactive; · = no result given; ! = not confirmed by another sample. Shown are actives, neighbours in structure and some others; about 2.8% of the full set was active somewhere.
SMILES,TNAP act hiacc,BB579 growth dn,RAM inhibit,Yeast lifespan up,TNAP inh hi DEA,TNAP inh noacc
CC(C(=O)OCC(=O)Nc1ccc(S(=O)(=O)N2CCCCC2)cc1)N1C(=O)c2ccccc2C1=O (stereo unspecified),0.9,-4,1,-17,7,-11
COc1cc(C)ccc1OCCOc1c(Cl)cc(Cl)cc1Cl,1,-28,9.9*,-13,-5,-11
Cc1ccc(-c2c(C(=O)Nc3ccccc3C)c(C)[nH]c(=S)c2C#N)o1,1,·,8.5*,·,-2,-4
FC(F)(F)c1cc(-c2cccs2)nc2ncnn12,1,·,1,·,0,-6
O=C(Nc1ccccc1)C1=C[C@H](c2ccc3c(c2)OCO3)C[C@H](OCc2ccc(CO)cc2)O1,1,·,9.4*,·,0,2
CCCCCC(=O)NC(=S)Nc1ccc(N2CCCCC2)c(Cl)c1,1,-27,9.6*,2,3,-4
O=C1C2C3C=CC(C3)C2C(=O)N1c1n[nH]c(-c2cccnc2)n1 (stereo unspecified),1,-32,0,-4,-2,59*
N/C(=N\NC(=O)c1sccc1OCc1ccc(Cl)cc1Cl)c1ccccn1,1,·,8.7*,·,-3,-28
COc1ccc(C(=O)NCc2ccc3c(c2)OCO3)cc1S(=O)(=O)N(C)Cc1ccccc1,1.1,-35,9.6*,3,-6,-5
COC(=O)C1SCC2C(=O)N(Cc3ccccc3)CC(=O)N21 (stereo unspecified),1,·,3,·,-3,-6
COc1ccccc1NC(=S)N(CCCN(C)C)Cc1cc2cc3c(cc2[nH]c1=O)OCO3,1.1,·,0,·,-6,-9
CCOC(=O)Cn1c(=NC(=O)c2nc3ccccc3s2)sc2cc(S(N)(=O)=O)ccc21,1,-40,10*,6,3,-14
Clc1ccc(OCc2nnc(SCc3nnc(-c4ccccc4)o3)o2)c(Cl)c1,1,-40,9.6*,-10,1,-9
Cc1nn(-c2ccccc2)c(C)c1/C=N/NC(=O)c1cc(-c2cccs2)[nH]n1,0.9,-35,1,-2,12,84*
Cc1cccc(C)c1OCC(O)Cn1nnc2ccccc21 (stereo unspecified),1,-40,1,-11,1,-7
CCCCn1c(/N=C/c2c[nH]c3ccccc23)nc2ccccc21,1,44*,-2,-19,2,-3
Cc1ccc(C)c(N2CCN(c3cnn(-c4nc5ccccc5s4)c(=O)c3Cl)CC2)c1,1,-39,9.1*,1,5,2
Cc1ccc(NC(=O)c2ccccc2NS(=O)(=O)c2ccc(F)cc2)cc1S(=O)(=O)N1CCCCC1,1,-37,8.9*,7,-1,-5
Nc1nonc1C(=O)N/N=C/c1ccc(-c2cccc(C(=O)O)c2)o1,1,·,3,·,-3,-7
COCCNC(=O)COc1ccc(Oc2ccccc2)cc1,1.1,-14,-1,-19,-6,-2
CC(NCc1ccc(N(C)C)cc1)C1CC2CCC1C2 (stereo unspecified),1,-7,-1,47*,-5,-22
Cc1ccc(OC(=O)c2sc(Cl)nc2C)cc1C,1,-40,1,-4,-4,-4
CC(=O)N1N=C(c2ccc(Cl)cc2)OC1(C)C,1,48*,1,23,1,-14
O=c1c2c3c(sc2n2cnnc2n1-c1ccccc1)N(Cc1ccccc1)CCC3,1,-83,0,6,-2,-2
CC(CCc1ccccc1)NC(=O)c1nnc(Cc2ccc(Cl)cc2)o1 (stereo unspecified),1,12,8.7*,-9,-2,-15
SMILES,TNAP act hiacc,BB579 growth dn,RAM inhibit,Yeast lifespan up,TNAP inh hi DEA,TNAP inh noacc
N#CCCn1nc(-c2ccccc2)cc1Nc1ccccc1NC(=O)c1cccs1,1.1,-13,0,-8,-7,-8
Cn1c(NC(=O)c2cccnc2)nc2ccccc21,1,-18,2,-23,1,69*
O=C(CNS(=O)(=O)c1ccccc1)Nc1cccc([N+](=O)[O-])c1,1,·,0,·,-4,-6
Cc1[nH]n(-c2ccccc2)c(=O)c1N=Nc1ccccc1O,0.7,·,9.9*,·,28,12
COC(=O)c1sc2ccccc2c1-n1cccc1C(=O)C(=O)Nc1ccc(Cl)cc1,1,-35,2,-7,1,-5
O=C(Nc1nccs1)c1ccc(-c2ccc(Cl)cc2Cl)o1,1,-43,9.5*,0,0,-10
COc1ccccc1CNC(=O)c1ccc(-c2ccccc2Cl)o1,1.1,-13,10*,2,-6,-10
Cc1c(NC2=C(Cl)C(=O)N(c3ccccc3Cl)C2=O)c(=O)n(-c2ccccc2)n1C,1,-48,4,0,-3,-10
FC(F)(F)c1cccc(Sc2nc(-c3ccccc3)nnc2C(F)(F)F)c1,1,-38,8.6*,-16,-2,-2
Cc1ccc(S(=O)(=O)C(C#N)=C2N(C)c3ccccc3N2C)cc1,1.1,·,0,·,-6,-16
Cc1cc(C)nc(SCc2cnc(C)nc2N)n1,1,·,2,·,1,-6
Cc1cc(=O)n(-c2ccc(C(=O)O)cc2)[nH]1,1,·,0,·,-4,-12
CCCCOCCCn1cnc2c([nH]c3cc(OC)ccc32)c1=O,1.1,-18,3,-15,-8,-11
CCCC(C(=O)O)N1C(=O)/C(=C/c2cccn2C)SC1=S (stereo unspecified),0.7,-26,3,27*,31,34
COC(=O)c1ccc2c(c1)N(Cc1nc(-c3cccc(C)c3)oc1C)C(=O)C1CCCN21 (stereo unspecified),1,-28,1,-5,-1,2
CCc1nnc(NC(=O)CSc2nnc(COc3ccc(C)cc3)n2-c2ccccc2)s1,1,-42,8.7*,-6,-2,-6
CCOCC(=O)Nc1nc2c(s1)C(=O)CC(C)(C)C2,1.1,45*,2,-13,-6,-16
CCOCCCNCc1ccc(OCCC(C)C)c(OC)c1,1,·,2,·,-3,-19
O=C(NCc1ccccc1F)c1ccc(S(=O)(=O)Nc2cccc(C(F)(F)F)c2)cc1,1,-14,1,1,-4,18
Nc1nnc(SCC(=O)OCC(=O)c2ccccc2Br)s1,1,·,1,·,-3,-9

# High-throughput results from PubChem BioAssay.
